{"source": "ChEMBL document CHEMBL1671759", "about": "“Thr202Ala in thyA is a marker for the Latin American Mediterranean lineage of the Mycobacterium tuberculosis complex rather than para-aminosalicylic acid resistance” (2010)", "key": {"[1]": {"tested_on": "Mycobacterium tuberculosis", "test": "Antimicrobial activity against Mycobacterium tuberculosis Haarlem 9532/03 harboring thyA Thr202Ala single nucleotide polymorphism grown in 7H9 broth assessed as decrease in bacterial growth at 0.125 to 2 ug/ml by spectrophotometry", "format": "functional, organism-based", "outline": "(§1)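 PAS growth curves in 7H9 broth with OADC (10%) and Tween 80 (0.05%), 37°C, rolling device. PAS was added at OD600 0.1 to 0, 0.13, 0.25, 0.5, 1.0 and 2.0 mg/liter. OD600 was read daily for 9 consecutive days, in triplicate. Curves are means of three independent experiments.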"}, "[2]": {"tested_on": "Mycobacterium tuberculosis", "test": "Antimicrobial activity against Mycobacterium tuberculosis LAM 7968/03 harboring thyA Thr202Ala single nucleotide polymorphism grown in Lowenstein-Jensen medium", "format": "functional", "outline": "(§2)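 PAS MIC by conventional susceptibility testing on Löwenstein-Jensen medium at 0.063, 0.13, 0.25, 0.5 and 1.0 mg/liter PAS. Strains were drawn from the reference collection and cultivated at the Borstel Supranational Reference Laboratory.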"}, "[3]": {"tested_on": "Mycobacterium tuberculosis", "test": "Antimicrobial activity against Mycobacterium tuberculosis H37Rv 9679/00 harboring thyA Thr202Ala single nucleotide polymorphism grown in 7H9 broth assessed as decrease in bacterial growth at 0.125 to 2 ug/ml by spectrophotometry", "format": "functional, organism-based", "outline": "as §1"}, "[4]": {"tested_on": "Mycobacterium tuberculosis", "test": "Antimicrobial activity against Mycobacterium tuberculosis LAM 8885/05 harboring thyA Thr202Ala single nucleotide polymorphism grown in Lowenstein-Jensen medium", "format": "functional", "outline": "as §2"}, "[5]": {"tested_on": "Mycobacterium tuberculosis", "test": "Antimicrobial activity against Mycobacterium tuberculosis Beijing 1934/03 harboring thyA Thr202Ala single nucleotide polymorphism grown in Lowenstein-Jensen medium", "format": "functional", "outline": "as §2"}, "[6]": {"tested_on": "Mycobacterium tuberculosis", "test": "Antimicrobial activity against Mycobacterium tuberculosis Beijing 1934/03 harboring thyA Thr202Ala single nucleotide polymorphism grown in 7H9 broth assessed as decrease in bacterial growth at 0.125 to 2 ug/ml by spectrophotometry", "format": "functional, organism-based", "outline": "as §1"}, "[7]": {"tested_on": "Mycobacterium tuberculosis", "test": "Antimicrobial activity against Mycobacterium tuberculosis LAM 7968/03 harboring thyA Thr202Ala single nucleotide polymorphism grown in 7H9 broth assessed as decrease in bacterial growth at 0.125 to 2 ug/ml by spectrophotometry", "format": "functional, organism-based", "outline": "as §1"}, "[8]": {"tested_on": "Mycobacterium tuberculosis", "test": "Antimicrobial activity against Mycobacterium tuberculosis H37Rv 9679/00 harboring thyA Thr202Ala single nucleotide polymorphism grown in Lowenstein-Jensen medium", "format": "functional", "outline": "as §2"}, "[9]": {"tested_on": "Mycobacterium tuberculosis", "test": "Antimicrobial activity against Mycobacterium tuberculosis Haarlem 9532/03 harboring thyA Thr202Ala single nucleotide polymorphism grown in Lowenstein-Jensen medium", "format": "functional", "outline": "as §2"}, "[10]": {"tested_on": "Mycobacterium tuberculosis", "test": "Antimicrobial activity against Mycobacterium tuberculosis LAM 8885/05 harboring thyA Thr202Ala single nucleotide polymorphism grown in 7H9 broth assessed as decrease in bacterial growth at 0.125 to 2 ug/ml by spectrophotometry", "format": "functional, organism-based", "outline": "as §1"}}, "note": "Activity calls are given as the source filed them. The rule behind the calls is not given here."}
{"smiles": "Nc1ccc(C(=O)O)c(O)c1", "note": "[AMINOSALICYLIC ACID]", "values": [{"measurement": "Activity", "setting": "[1]", "result": "Active"}, {"measurement": "MIC", "setting": "[2]", "result": 0.5, "unit": "ng/mL"}, {"measurement": "Activity", "setting": "[3]", "result": "Active"}, {"measurement": "MIC", "setting": "[4]", "result": 0.5, "unit": "ng/mL"}, {"measurement": "MIC", "setting": "[5]", "result": 0.5, "unit": "ng/mL"}, {"measurement": "Activity", "setting": "[6]", "result": "Active"}, {"measurement": "Activity", "setting": "[7]", "result": "Active"}, {"measurement": "MIC", "setting": "[8]", "result": 0.5, "unit": "ng/mL"}, {"measurement": "MIC", "setting": "[9]", "result": 0.5, "unit": "ng/mL"}, {"measurement": "Activity", "setting": "[10]", "result": "Active"}]}
